The record followed here is PubChem BioAssay AID651654 (Broad Institute, 2012).

About 740 (0.21%) of roughly 360,000 compounds were called active. The entries come from a sample that favours actives as a whole. A number with no mark means an inactive call.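 Rule for the calls: active = mean lysis activity across replicates of at least 80%, whatever share of replicates individually reach that level; inactive = mean lysis activity below 80%.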

The nature of this assay: fungicidal lysis via adenylate kinase leakage – AK release luminescence, single concentration, primary screen (AID 651654). Particulars: C. neoformans lysis, 4 h, at 15 µM, stronger effect = higher value, normalised: neutral wells 0, clomiphene wells 100. In short, it runs like this: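 Material – Cryptococcus neoformans yeast cells · Quantity – 5 × 10^6 yeast cells/mL · Buffer or medium – YPD medium · Compound – single dose · Timing – 4 h static compound exposure, 37 °C, read 1 h post-reagent · Signal – adenylate kinase release luminescence · Read-out basis – lysis from increased AK signal · Benchmarks – Clomiphene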
Take `Cc1ccc(S(=O)(=O)N[C@@H]2CC[C@H](CCNC(=O)C3CCOCC3)O[C@@H]2CO)cc1`: the lysis activity was -6.3%.

`COCC#Cc1cnc2c(c1)C(=O)N([C@@H](C)CO)C[C@H](C)[C@@H](CN(C)Cc1ccccc1)O2`: the lysis activity is -2.83%.

As to `C[C@@H]1CCCCO[C@H](CN(C)C(=O)NC2CCCCC2)[C@H](C)CN([C@H](C)CO)C(=O)c2cc(NC(=O)c3ccncc3)ccc2O1`, the lysis activity was -2.46%.

Consider `CO[C@@H](CN(C)C(=O)c1cnccn1)[C@@H](C)CN([C@@H](C)CO)S(=O)(=O)c1ccc(F)cc1`, for which the lysis activity was 59.1%.

Regarding `C[C@@H]1CN([C@@H](C)CO)S(=O)(=O)c2ccc(C#Cc3ccc(F)cc3)cc2O[C@H]1CN(C)C(=O)NC1CCCC1`, the lysis activity was 81.9% (active).

For `COc1cccc(S(=O)(=O)Nc2ccc3c(c2)[C@@H]2C[C@H](CC(=O)NC4CCCCC4)O[C@H](CO)[C@@H]2O3)c1`, the lysis activity is 116% (active).

Take `CC(C)C#Cc1ccc2c(c1)O[C@H](CN(C)Cc1ccccc1)[C@H](C)CN([C@@H](C)CO)S2(=O)=O`: the lysis activity is 14.5%.

In the case of `C[C@H](CO)N1C[C@H](C)[C@H](CN(C)C(=O)c2ccccc2)OCCCC[C@H](C)Oc2ccc(N(C)C)cc2C1=O`, the lysis activity was 1.62%.

With `C[C@@H]1CN([C@H](C)CO)S(=O)(=O)c2ccc(-c3cncnc3)cc2O[C@@H]1CN(C)Cc1ccccn1`, the lysis activity is -14.8%.

Regarding `CCN(C[C@H]1[C@H](c2ccccc2)[C@H](CO)N1C(=O)C1CC1)C(=O)NC1CCCC1`, the lysis activity was 3.3%.

Regarding `O=C(Nc1ccccc1)c1cc2ccccc2[nH]1`, the lysis activity is -9.41%.

As to `Cc1ccc(-c2cnc3c(c2)C(=O)N([C@@H](C)CO)C[C@H](C)[C@H](CN(C)C(=O)c2cccnc2)O3)cc1`, the lysis activity is -0.96%.

In the case of `COc1ccc(NC(=O)N(C)C[C@@H]2OCCCC[C@@H](C)Oc3ccc(NS(=O)(=O)c4c(C)noc4C)cc3C(=O)N([C@H](C)CO)C[C@@H]2C)cc1`, the lysis activity is -3%.

For `CO[C@H]1CN(C)C(=O)c2ccc(NC(=O)Cc3ccccc3)cc2OC[C@@H](C)N(C(C)=O)C[C@H]1C`, the lysis activity is 69.9%.

As to `O=C(Nc1ccc(F)cc1)N1C[C@H]2[C@@H](c3ccccc31)[C@@H](CO)N2Cc1cocn1`, the lysis activity was 94.8% (active).

Turning to `C[C@H](CO)N1C[C@H](C)[C@@H](CN(C)CC2CCOCC2)Oc2ncc(C#Cc3ccc(F)cc3)cc2C1=O`, the lysis activity is 1.59% (active).

`Cc1ccccc1CN(C)C[C@H]1OCc2cn(nn2)CCCC(=O)N([C@@H](C)CO)C[C@H]1C`: the lysis activity was 96.6% (active).

`C[C@@H](NC(=O)C[C@H]1C=C[C@@H](NC(=O)CN2CCOCC2)[C@@H](CO)O1)c1ccccc1`: the lysis activity was 18.8%.

`C[C@@H]1CCCCO[C@H](CN(C)C)[C@H](C)CN([C@@H](C)CO)C(=O)c2cc(NS(=O)(=O)c3cn(C)cn3)ccc2O1`: the lysis activity was -0.536%.

Regarding `CCCNC(=O)[C@@H]1[C@@H](CO)[C@@H]2Cn3c(cccc3=O)[C@H]1N2C(=O)C1CC1`, the lysis activity was 1.83%.

As to `C/C=C/c1ccc2c(c1)O[C@H](CN(C)C(=O)Nc1ccc(OC)cc1)[C@@H](C)CN([C@H](C)CO)S2(=O)=O`, the lysis activity is -3.44%.

For `CO[C@@H]1CN(C)C(=O)c2cc(NC(=O)Nc3ccc(F)cc3)ccc2OC[C@@H](C)NC[C@@H]1C`, the lysis activity is -3.48%.

With `COCC(=O)Nc1ccc2c(c1)OC[C@H](C)N(C(=O)c1ccccn1)C[C@@H](C)[C@H](OC)CN(C)C2=O`, the lysis activity is 0.52%.

In the case of `CN1c2ccc(-c3ccccc3)cc2[C@H]2[C@H](CCN2C(=O)c2ccc3c(c2)OCO3)[C@H]1CO`, the lysis activity is -10.3%.

In the case of `Cc1noc(C)c1S(=O)(=O)Nc1ccc2c(c1)CC(=O)N([C@H](C)CO)C[C@H](C)[C@H](CN(C)S(=O)(=O)c1cn(C)cn1)O2`, the lysis activity is -4.65%.

For the molecule `C[C@@H]1CN([C@H](C)CO)C(=O)c2cc(NS(=O)(=O)c3cn(C)cn3)ccc2O[C@@H](C)CCCCO[C@H]1CN(C)C`, the lysis activity was 109% (active).

With `C[C@@H]1CN([C@@H](C)CO)S(=O)(=O)c2ccc(C#Cc3ccc(F)cc3)cc2O[C@@H]1CN(C)CC1CC1`, the lysis activity was 0.211%.

Consider `N#C[C@@H]1[C@@H](c2ccccc2)[C@@H](CO)N1C(=O)Cc1ccccc1`, for which the lysis activity was 116% (active).

Turning to `CCCNC(=O)Nc1ccc2c(c1)OC[C@H](C)N(Cc1ccccc1)C[C@H](C)[C@H](OC)CN(C)C2=O`, the lysis activity is -0.367%.

Consider `CO[C@@H]1CN(C)C(=O)c2cc(NC(=O)Nc3cccc(F)c3)ccc2OC[C@H](C)N(C)C[C@@H]1C`, for which the lysis activity is 98.7% (active).

Consider `C[C@H]1CN([C@@H](C)CO)C(=O)c2ccccc2-c2ccccc2CO[C@H]1CN(C)S(=O)(=O)c1ccccc1C#N`, for which the lysis activity is 1.59%.

Consider `C/C=C/c1cnc2c(c1)C(=O)N([C@@H](C)CO)C[C@@H](C)[C@H](CN(C)Cc1cncnc1)O2`, for which the lysis activity is -1.92%.

Take `CCCNC(=O)[C@@H]1[C@@H](CO)[C@@H]2Cn3c(cccc3=O)[C@H]1N2C(=O)Nc1cc(F)ccc1F`: the lysis activity was 92.3% (active).

In the case of `C[C@H]1CN([C@@H](C)CO)C(=O)c2cc(NC(=O)Nc3ccc4c(c3)OCO4)ccc2O[C@@H]1CN(C)CC1CCCCC1`, the lysis activity was 81.3% (active).

Regarding `CO[C@@H]1CN(C)C(=O)c2cc(NC(C)=O)ccc2OC[C@H](C)N(CC2CCCCC2)C[C@@H]1C`, the lysis activity is -3.61%.

Take `COc1cccc(NC(=O)C[C@H]2CC[C@@H]3[C@@H](COc4ccc(NC(=O)C5CCOCC5)cc4C(=O)N3C)O2)c1`: the lysis activity is 1.2%.

Consider `C[C@H](CO)N1C[C@H](C)[C@@H](CN(C)Cc2ccc(C(=O)Nc3ccccc3N)cc2)Oc2c(NC(=O)C3CC3)cccc2C1=O`, for which the lysis activity was -0.959%.
